PubChem BioAssay AID588826 (Broad Institute, 2011)
pIC50: −log10 of the molar value. “And” between values parts separate entries of the source, which are not always exact repeats. Equal entries are not always repeated. The source made the active and inactive calls.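 The calls were made as follows: active = compounds cutting cell viability whose fitted half-maximal concentration is at most twice the top tested dose; inconclusive = flat loss between 30% and 70%, or poor curve fit; inactive = opposite effect, flat within 30%, or weaker potency.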

Tested on: ldlA[mSR-BI] CHO cells viability, CellTiter-Glo ATP, 24 h
Test: cytotoxicity in ldlA[mSR-BI] CHO cells, dose response, cytotoxicity control for SR-BI HDL uptake inhibitor project, cell-based, CellTiter-Glo luminescence, 24 h, dry powder, set 3 (AID 588826)
Settings: not given
Procedure, shortened: (§1)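 Timing: 24 h compound exposure at 37 °C, read 10 min after reagent; material: ldlA[mSR-BI] cells; evaluation: IC50 from dose-response of viability, signal loss meaning toxicity; measured by: ATP luminescence, CellTiter-Glo; medium: Ham's F12 plus 10% FCS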

SMILES	pIC50
Cc1ccc2oc(-c3cccc(NC(=O)c4cc(-n5cnnc5)ccc4Cl)c3)nc2c1	4.40
COc1c(NC(=O)C(=O)c2ccc(OCCN3CCOCC3)c3ccccc23)cc(C(C)(C)C)cc1NS(C)(=O)=O	4.75
CCOc1ccccc1/C=C/c1onc(C)c1S(=O)(=O)N1CCC(C(=O)NC(C)(C)C)CC1	4.47
CCCCCCC1CCC/C1=N\NC(N)=S (stereo not given)	5.35
C[C@H]1CN([C@@H](C)CO)C(=O)c2cccc(NC(=O)Nc3ccccc3)c2O[C@@H]1CN(C)Cc1ccc(Cl)c(Cl)c1	4.79
CC(C(=O)NC1CCCC1)N(C(=O)Cn1nnc(-c2ccc(Cl)cc2)n1)C1CCCCC1 (stereo not given)	4.28

Tested on: not listed separately
Test: as above
Settings: ldlA[mSR-BI] CHO cells viability, CellTiter-Glo ATP, 24 h; at 11 µM (top of the series)
Procedure, shortened: as §1

SMILES	activity change, negative = cytotoxicity
CC(C)NC(=O)Nc1cccc2c1O[C@H](CN(C)Cc1ccc(Cl)c(Cl)c1)[C@@H](C)CN([C@@H](C)CO)C2=O	6.58% (inactive)

Same assay, conditions: ldlA[mSR-BI] CHO cells viability, CellTiter-Glo ATP, 24 h; at 30 µM (top of the series)

SMILES	activity change, negative = cytotoxicity
C[C@@H]1CN([C@@H](C)CO)C(=O)Cc2cc(NC(=O)Nc3ccc(C(F)(F)F)cc3)ccc2O[C@@H]1CN(C)S(=O)(=O)c1ccc(Cl)cc1	-40.4% (inactive)

Same assay, conditions: ldlA[mSR-BI] CHO cells viability, CellTiter-Glo ATP, 24 h; at 35 µM (top of the series)

SMILES	activity change, negative = cytotoxicity
COCC(=O)N1CCc2cc(-c3csc(NC(=O)c4cc(OC)cc(OC)c4)n3)ccc21	4.05% (inactive)
COc1ccc(-c2cc(CC(=O)N(C3CCCCC3)C(C)C(=O)NC3CCCC3)no2)cc1OC (stereo not given)	3.77% (inactive)
O=C(CN(C(=O)Cn1nnc(-c2ccc3c(c2)OCO3)n1)C1CCCCC1)NC1CCCC1	-3.34% (inactive)
CCC(=O)N1CCc2cc(-c3csc(NC(=O)c4ccco4)n3)ccc21	-2.4% (inactive)
COc1ccc(-c2nnn(CC(=O)N(C3CCCC3)C(C)C(=O)NC3CCCC3)n2)cc1OC (stereo not given)	-0.791% (inactive)
CCOC(=O)N1CCC(NC(=O)c2ccc3c(c2)N(Cc2ccc(F)cc2)CCS3)CC1	-13.6% (inactive)
COc1cc(OC)cc(C(=O)Nc2nc(-c3ccc4c(c3)CCN4C(=O)OC(C)(C)C)cs2)c1	5.45% (inactive)
CCNC(=O)N1CCc2cc(-c3csc(NC(=O)c4cc(OC)cc(OC)c4)n3)ccc21	-8.64% (inactive)
COc1cc(OC)cc(C(=O)Nc2nc(-c3ccc4c(c3)CCN4C(=O)CN(C)C)cs2)c1	-10.2% (inactive)
C[C@@H]1CN([C@H](C)CO)C(=O)c2cc(NC(=O)Cc3cn(C)c4ccccc34)ccc2O[C@H]1CN(C)S(=O)(=O)c1ccc(F)cc1	-4.67% (inactive)
COc1ccc(-c2nnn(CC(=O)N(C3CCCCC3)C(C(=O)NC3CCCC3)C(C)C)n2)cc1OC (stereo not given)	-15.8% (inactive)
CCC(=O)N1CCc2cc(-c3csc(NC(=O)c4ccc(F)c(OC)c4)n3)ccc21	-12.3% (inactive)
CCC(=O)N1CC(C)(C)c2cc(-c3csc(NC(=O)c4cc(OC)cc(OC)c4)n3)ccc21	-3.5% (inactive)
CC(=O)N1CCc2cc(-c3nc(NC(=O)c4cccc(OC(F)(F)F)c4)sc3C)ccc21	1.36% (inactive)
CCC(=O)N1CCc2cc(-c3csc(NC(=O)c4ccc(Cl)s4)n3)ccc21	-1.8% (inactive)
C[C@H](C(=O)NC1CCCC1)N(C(=O)Cn1nnc(-c2ccc3c(c2)OCO3)n1)C1CCCCC1	-10.6% (inactive)
CCC(=O)N1CCc2cc(-c3csc(NC(=O)c4cccc(C#N)c4)n3)ccc21	-0.356% (inactive)
COc1ccc(-c2nnn(CC(=O)N(C3CCN(C)CC3)C(C)C(=O)NC3CCCC3)n2)cc1OC (stereo not given)	9.25% (inactive)
COc1ccc(-c2nnn(CC(=O)N(C3CCCCC3)C(C)C(=O)NC3CCCC3)n2)cc1OC (stereo not given)	37.1% (inactive)
CCC(=O)N1CCc2cc(-c3csc(NC(=O)c4cccc(OC)c4)n3)ccc21	3.32% (inactive)
COc1ccc(-c2nnn(CC(=O)N(CC3CCCCC3)C(C)C(=O)NC3CCCC3)n2)cc1OC (stereo not given)	3.32% (inactive)
CC1CCC/C=C/C2CC(O)CC2C(O)/C=C\C(=O)O1 (stereo not given)	-9.81% (inactive)
C[C@@H]1CN([C@H](C)CO)C(=O)c2cc(NC(=O)Cc3cn(C)c4ccccc34)ccc2O[C@H]1CN(C)S(=O)(=O)c1ccc(Cl)cc1	4.93% (inactive) and -3.5% (inactive) and 6.65% (inactive)
CCC(=O)N1CCc2cc(-c3csc(NC(=O)c4ccc5c(c4)OCO5)n3)ccc21	1.94% (inactive)
CC(C(=O)NC1CCCC1)N(C(=O)Cn1nnc(-c2ccccc2)n1)C1CCCCC1 (stereo not given)	4.27% (inactive)
CC(C)(Sc1cc(C(C)(C)C)c(O)c(C(C)(C)C)c1)Sc1cc(C(C)(C)C)c(O)c(C(C)(C)C)c1	-1.63% (inactive)

Same assay, conditions: ldlA[mSR-BI] CHO cells viability, CellTiter-Glo ATP, 24 h; at 68 µM (top of the series)

SMILES	activity change, negative = cytotoxicity
CCOc1ccc(NC(=O)CN2CCN(CC(=O)Nc3cc(OC)cc(OC)c3)CC2)cc1	-0.275% (inactive)
